tested on: NCI-H1975; test: Cytotoxicity against human NCI-H1975 cells assessed as reduction in cell viability after 72 hrs by CCK8 assay; assay type: functional, cell-based; details: Homo sapiens, NCI-H1975, 72 h; read-out: IC50; call rule not given here
Outline: (§1)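 Cells kept in RPMI or DMEM with 10% FBS and 1% penicillin/streptomycin at 37 °C in 5% CO2. Seeded at 400-800 cells/well in 384-well plates and exposed to varying compound concentrations, with solution-only control, for 72 h. CCK8 reagent added, then absorbance read at 450 nm. Plinabulin and TSA were positive controls. Mean SD of three experiments.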

| Structure (SMILES) | IC50 [nM] |
| --- | --- |
| C=CCn1c(=O)/c(=C\c2cc(F)ccc2C)[nH]c(=O)/c1=C\c1ccccc1OC | 7300 |
| COc1ccccc1/C=c1/[nH]c(=O)/c(=C\c2ccccc2OC)n(C)c1=O | 16900 |
| COc1ccccc1/C=c1\c(=O)[nH]/c(=C/c2ccccc2Cl)c(=O)n1C | 200 |
| COc1ccccc1/C=c1\c(=O)[nH]/c(=C/c2cccc(Cl)c2Cl)c(=O)n1C | 300 |
| CC(C)(C)c1[nH]cnc1/C=c1\[nH]c(=O)/c(=C/c2ccccc2)[nH]c1=O [PLINABULIN] | 11 |

same assay, conditions: nci-h1975

| Structure (SMILES) | IC50 |
| --- | --- |
| COc1ccccc1/C=c1/[nH]c(=O)/c(=C\c2ccccc2OC)[nH]c1=O | Not Active |
| C=CCn1c(=O)/c(=C\c2ccc(Cl)c(Cl)c2)[nH]c(=O)/c1=C\c1ccccc1 | Not Active |
| COc1ccccc1/C=c1/[nH]c(=O)/c(=C\c2cccc(Cl)c2Cl)[nH]c1=O | Not Active |

tested on: U-937; test: Cytotoxicity against human U937 cells assessed as reduction in cell viability after 72 hrs by CCK8 assay; assay type: functional, cell-based; details: Homo sapiens, U-937, 72 h; read-out: IC50; outline: as §1

| Structure (SMILES) | IC50 [nM] |
| --- | --- |
| C=CCn1c(=O)/c(=C\c2cc(F)ccc2C)[nH]c(=O)/c1=C\c1ccccc1OC | 1000 |
| COc1ccccc1/C=c1/[nH]c(=O)/c(=C\c2ccccc2OC)n(C)c1=O | 1500 |
| COc1ccccc1/C=c1\c(=O)[nH]/c(=C/c2ccccc2Cl)c(=O)n1C | 100 |
| COc1ccccc1/C=c1\c(=O)[nH]/c(=C/c2cccc(Cl)c2Cl)c(=O)n1C | 100 |
| CC(C)(C)c1[nH]cnc1/C=c1\[nH]c(=O)/c(=C/c2ccccc2)[nH]c1=O [PLINABULIN] | 6 |

same assay, conditions: u-937

| Structure (SMILES) | IC50 |
| --- | --- |
| COc1ccccc1/C=c1/[nH]c(=O)/c(=C\c2ccccc2OC)[nH]c1=O | Not Active |
| C=CCn1c(=O)/c(=C\c2ccc(Cl)c(Cl)c2)[nH]c(=O)/c1=C\c1ccccc1 | Not Active |
| COc1ccccc1/C=c1/[nH]c(=O)/c(=C\c2cccc(Cl)c2Cl)[nH]c1=O | Not Active |

tested on: A549; test: Cytotoxicity against human A549 cells assessed as reduction in cell viability after 72 hrs by CCK8 assay; assay type: functional, cell-based; details: Homo sapiens, A549, 72 h; read-out: IC50; outline: as §1

| Structure (SMILES) | IC50 [nM] |
| --- | --- |
| C=CCn1c(=O)/c(=C\c2cc(F)ccc2C)[nH]c(=O)/c1=C\c1ccccc1OC | 4900 |
| COc1ccccc1/C=c1/[nH]c(=O)/c(=C\c2ccccc2OC)n(C)c1=O | 7000 |
| COc1ccccc1/C=c1\c(=O)[nH]/c(=C/c2ccccc2Cl)c(=O)n1C | 300 |
| COc1ccccc1/C=c1\c(=O)[nH]/c(=C/c2cccc(Cl)c2Cl)c(=O)n1C | 200 |
| CC(C)(C)c1[nH]cnc1/C=c1\[nH]c(=O)/c(=C/c2ccccc2)[nH]c1=O [PLINABULIN] | 10 |

same assay, conditions: a549

| Structure (SMILES) | IC50 |
| --- | --- |
| COc1ccccc1/C=c1/[nH]c(=O)/c(=C\c2ccccc2OC)[nH]c1=O | Not Active |
| C=CCn1c(=O)/c(=C\c2ccc(Cl)c(Cl)c2)[nH]c(=O)/c1=C\c1ccccc1 | Not Active |
| COc1ccccc1/C=c1/[nH]c(=O)/c(=C\c2cccc(Cl)c2Cl)[nH]c1=O | Not Active |

tested on: not listed separately; test: Cytotoxicity against human HuH7 cells assessed as reduction in cell viability after 72 hrs by CCK8 assay; assay type: functional, cell-based, Huh-7; details: Homo sapiens, Huh-7, 72 h; read-out: IC50; outline: as §1

| Structure (SMILES) | IC50 [nM] |
| --- | --- |
| C=CCn1c(=O)/c(=C\c2cc(F)ccc2C)[nH]c(=O)/c1=C\c1ccccc1OC | 5600 |
| COc1ccccc1/C=c1\c(=O)[nH]/c(=C/c2ccccc2Cl)c(=O)n1C | 300 |
| COc1ccccc1/C=c1\c(=O)[nH]/c(=C/c2cccc(Cl)c2Cl)c(=O)n1C | 300 |
| CC(C)(C)c1[nH]cnc1/C=c1\[nH]c(=O)/c(=C/c2ccccc2)[nH]c1=O [PLINABULIN] | 31 |

same assay, conditions: huh-7

| Structure (SMILES) | IC50 |
| --- | --- |
| COc1ccccc1/C=c1/[nH]c(=O)/c(=C\c2ccccc2OC)[nH]c1=O | Not Active |
| C=CCn1c(=O)/c(=C\c2ccc(Cl)c(Cl)c2)[nH]c(=O)/c1=C\c1ccccc1 | Not Active |
| COc1ccccc1/C=c1/[nH]c(=O)/c(=C\c2ccccc2OC)n(C)c1=O | Not Active |
| COc1ccccc1/C=c1/[nH]c(=O)/c(=C\c2cccc(Cl)c2Cl)[nH]c1=O | Not Active |

tested on: MOLT-4; test: Cytotoxicity against human MOLT4 cells assessed as reduction in cell viability after 72 hrs by CCK8 assay; assay type: functional, cell-based; details: Homo sapiens, MOLT-4, 72 h; read-out: IC50; outline: as §1

| Structure (SMILES) | IC50 [nM] |
| --- | --- |
| C=CCn1c(=O)/c(=C\c2cc(F)ccc2C)[nH]c(=O)/c1=C\c1ccccc1OC | 3800 |

same assay, conditions: molt-4

| Structure (SMILES) | IC50 |
| --- | --- |
| C=CCn1c(=O)/c(=C\c2ccc(Cl)c(Cl)c2)[nH]c(=O)/c1=C\c1ccccc1 | Not Active |

tested on: not listed separately; test: Cytotoxicity against human BGC823 cells assessed as reduction in cell viability after 72 hrs by CCK8 assay; assay type: functional, cell-based, BGC-823; details: Homo sapiens, BGC-823, 72 h; read-out: IC50; outline: as §1

| Structure (SMILES) | IC50 [nM] |
| --- | --- |
| C=CCn1c(=O)/c(=C\c2cc(F)ccc2C)[nH]c(=O)/c1=C\c1ccccc1OC | 1600 |
| COc1ccccc1/C=c1\c(=O)[nH]/c(=C/c2ccccc2Cl)c(=O)n1C | 300 |
| COc1ccccc1/C=c1\c(=O)[nH]/c(=C/c2cccc(Cl)c2Cl)c(=O)n1C | 300 |
| CC(C)(C)c1[nH]cnc1/C=c1\[nH]c(=O)/c(=C/c2ccccc2)[nH]c1=O [PLINABULIN] | 9 |

same assay, conditions: bgc-823

| Structure (SMILES) | IC50 |
| --- | --- |
| COc1ccccc1/C=c1/[nH]c(=O)/c(=C\c2ccccc2OC)[nH]c1=O | Not Active |
| C=CCn1c(=O)/c(=C\c2ccc(Cl)c(Cl)c2)[nH]c(=O)/c1=C\c1ccccc1 | Not Active |
| COc1ccccc1/C=c1/[nH]c(=O)/c(=C\c2ccccc2OC)n(C)c1=O | Not Active |
| COc1ccccc1/C=c1/[nH]c(=O)/c(=C\c2cccc(Cl)c2Cl)[nH]c1=O | Not Active |

tested on: K562; test: Cytotoxicity against human K562 cells assessed as reduction in cell viability after 72 hrs by CCK8 assay; assay type: functional, cell-based; details: Homo sapiens, K562, 72 h; read-out: IC50; outline: as §1

| Structure (SMILES) | IC50 [nM] |
| --- | --- |
| C=CCn1c(=O)/c(=C\c2cc(F)ccc2C)[nH]c(=O)/c1=C\c1ccccc1OC | 1800 |
| COc1ccccc1/C=c1/[nH]c(=O)/c(=C\c2ccccc2OC)n(C)c1=O | 2200 |
| COc1ccccc1/C=c1\c(=O)[nH]/c(=C/c2ccccc2Cl)c(=O)n1C | 110 |
| COc1ccccc1/C=c1\c(=O)[nH]/c(=C/c2cccc(Cl)c2Cl)c(=O)n1C | 110 |
| CC(C)(C)c1[nH]cnc1/C=c1\[nH]c(=O)/c(=C/c2ccccc2)[nH]c1=O [PLINABULIN] | 8 |

same assay, conditions: k562

| Structure (SMILES) | IC50 |
| --- | --- |
| COc1ccccc1/C=c1/[nH]c(=O)/c(=C\c2ccccc2OC)[nH]c1=O | Not Active |
| C=CCn1c(=O)/c(=C\c2ccc(Cl)c(Cl)c2)[nH]c(=O)/c1=C\c1ccccc1 | Not Active |
| COc1ccccc1/C=c1/[nH]c(=O)/c(=C\c2cccc(Cl)c2Cl)[nH]c1=O | Not Active |

tested on: MCF7; test: Cytotoxicity against human MCF7 cells assessed as reduction in cell viability after 72 hrs by CCK8 assay; assay type: functional, cell-based; details: Homo sapiens, MCF7, 72 h; read-out: IC50; outline: as §1

| Structure (SMILES) | IC50 [nM] |
| --- | --- |
| C=CCn1c(=O)/c(=C\c2cc(F)ccc2C)[nH]c(=O)/c1=C\c1ccccc1OC | 3100 |
| COc1ccccc1/C=c1/[nH]c(=O)/c(=C\c2ccccc2OC)n(C)c1=O | 9000 |
| COc1ccccc1/C=c1\c(=O)[nH]/c(=C/c2ccccc2Cl)c(=O)n1C | 200 |
| COc1ccccc1/C=c1\c(=O)[nH]/c(=C/c2cccc(Cl)c2Cl)c(=O)n1C | 200 |
| CC(C)(C)c1[nH]cnc1/C=c1\[nH]c(=O)/c(=C/c2ccccc2)[nH]c1=O [PLINABULIN] | 10 |

same assay, conditions: mcf7

| Structure (SMILES) | IC50 |
| --- | --- |
| COc1ccccc1/C=c1/[nH]c(=O)/c(=C\c2ccccc2OC)[nH]c1=O | Not Active |
| C=CCn1c(=O)/c(=C\c2ccc(Cl)c(Cl)c2)[nH]c(=O)/c1=C\c1ccccc1 | Not Active |
| COc1ccccc1/C=c1/[nH]c(=O)/c(=C\c2cccc(Cl)c2Cl)[nH]c1=O | Not Active |

tested on: HeLa; test: Cytotoxicity against human HeLa cells assessed as reduction in cell viability after 72 hrs by CCK8 assay; assay type: functional, cell-based; details: Homo sapiens, HeLa, 72 h; read-out: IC50; outline: as §1

| Structure (SMILES) | IC50 [nM] |
| --- | --- |
| C=CCn1c(=O)/c(=C\c2cc(F)ccc2C)[nH]c(=O)/c1=C\c1ccccc1OC | 2900 |
| COc1ccccc1/C=c1\c(=O)[nH]/c(=C/c2ccccc2Cl)c(=O)n1C | 300 |
| COc1ccccc1/C=c1\c(=O)[nH]/c(=C/c2cccc(Cl)c2Cl)c(=O)n1C | 200 |
| CC(C)(C)c1[nH]cnc1/C=c1\[nH]c(=O)/c(=C/c2ccccc2)[nH]c1=O [PLINABULIN] | 10 |

same assay, conditions: hela

| Structure (SMILES) | IC50 |
| --- | --- |
| COc1ccccc1/C=c1/[nH]c(=O)/c(=C\c2ccccc2OC)[nH]c1=O | Not Active |
| C=CCn1c(=O)/c(=C\c2ccc(Cl)c(Cl)c2)[nH]c(=O)/c1=C\c1ccccc1 | Not Active |
| COc1ccccc1/C=c1/[nH]c(=O)/c(=C\c2ccccc2OC)n(C)c1=O | Not Active |
| COc1ccccc1/C=c1/[nH]c(=O)/c(=C\c2cccc(Cl)c2Cl)[nH]c1=O | Not Active |

tested on: HL-60; test: Cytotoxicity against human HL60 cells assessed as reduction in cell viability after 72 hrs by CCK8 assay; assay type: functional, cell-based; details: Homo sapiens, HL-60, 72 h; read-out: IC50; outline: as §1

| Structure (SMILES) | IC50 [nM] |
| --- | --- |
| C=CCn1c(=O)/c(=C\c2cc(F)ccc2C)[nH]c(=O)/c1=C\c1ccccc1OC | 2600 |
| COc1ccccc1/C=c1/[nH]c(=O)/c(=C\c2ccccc2OC)n(C)c1=O | 16200 |
| COc1ccccc1/C=c1\c(=O)[nH]/c(=C/c2ccccc2Cl)c(=O)n1C | 200 |
| COc1ccccc1/C=c1\c(=O)[nH]/c(=C/c2cccc(Cl)c2Cl)c(=O)n1C | 200 |
| CC(C)(C)c1[nH]cnc1/C=c1\[nH]c(=O)/c(=C/c2ccccc2)[nH]c1=O [PLINABULIN] | 10 |

same assay, conditions: hl-60

| Structure (SMILES) | IC50 |
| --- | --- |
| COc1ccccc1/C=c1/[nH]c(=O)/c(=C\c2ccccc2OC)[nH]c1=O | Not Active |
| C=CCn1c(=O)/c(=C\c2ccc(Cl)c(Cl)c2)[nH]c(=O)/c1=C\c1ccccc1 | Not Active |
| COc1ccccc1/C=c1/[nH]c(=O)/c(=C\c2cccc(Cl)c2Cl)[nH]c1=O | Not Active |

Source: ChEMBL document CHEMBL3286120, “Design and synthesis of novel soluble 2,5-diketopiperazine derivatives as potential anticancer agents” (Eur J Med Chem, 2014)
